{
  "source": "ChEMBL document CHEMBL4368909",
  "about": "“Identification of Dihydrofuro[3,4- d]pyrimidine Derivatives as Novel HIV-1 Non-Nucleoside Reverse Transcriptase Inhibitors with Promising Antiviral Activities and Desirable Physicochemical Properties” (J Med Chem, 2019)",
  "key": {"[1]": {"test_system": "Human immunodeficiency virus 1", "assay": "Antiviral activity against wild type HIV1 3B infected in human MT4 cells assessed as reduction in virus-induced cytopathic effect after 5 days by MTT assay", "assay_type": "functional, organism-based", "settings": "Human immunodeficiency virus 1, 3B, MT4, 120 h"}, "[2]": {"test_system": "Human immunodeficiency virus 1", "assay": "Antiviral activity against HIV1 RES056 infected in human MT4 cells assessed as reduction in virus-induced cytopathic effect after 5 days by MTT assay", "assay_type": "functional, organism-based", "settings": "Human immunodeficiency virus 1, RES056, MT4, 120 h"}, "MT4": {"test_system": "MT4", "assay": "Cytotoxicity against human MT4 cells after 5 days by MTT assay", "assay_type": "cell-based", "settings": "mt4, 120 h"}, "[3]": {"test_system": "Human immunodeficiency virus 1", "assay": "Antiviral activity against HIV1 harboring reverse transcriptase L100I mutant infected in human MT4 cells assessed as reduction in virus-induced cytopathic effect after 5 days by MTT assay", "assay_type": "functional, organism-based", "settings": "Human immunodeficiency virus 1, MT4, 120 h"}, "[4]": {"test_system": "Human immunodeficiency virus 1", "assay": "Antiviral activity against HIV1 harboring reverse transcriptase E138K mutant infected in human MT4 cells assessed as reduction in virus-induced cytopathic effect after 5 days by MTT assay", "assay_type": "functional, organism-based", "settings": "Human immunodeficiency virus 1, MT4, 120 h"}, "[5]": {"test_system": "Human immunodeficiency virus 1", "assay": "Antiviral activity against HIV1 harboring reverse transcriptase F227L/V106A double mutant infected in human MT4 cells assessed as reduction in virus-induced cytopathic effect after 5 days by MTT assay", "assay_type": "functional, organism-based", "settings": "Human immunodeficiency virus 1, MT4, 120 h"}, "[6]": {"test_system": "Human immunodeficiency virus 1", "assay": "Resistance factor, ratio of EC50 for HIV1 harboring reverse transcriptase Y188L mutant to EC50 for wild type HIV1", "assay_type": "functional", "in_short": "(§1)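 The resistance factor is the EC50 against the mutant strain divided by the EC50 against wild-type HIV-1. Both were measured in MT-4 cells by MTT read-out of protection from virus-induced cytopathicity.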"}, "[7]": {"test_system": "Human immunodeficiency virus 1", "assay": "Resistance factor, ratio of EC50 for HIV1 harboring reverse transcriptase E138K mutant to EC50 for wild type HIV1", "assay_type": "functional", "in_short": "as §1"}, "[8]": {"test_system": "Human immunodeficiency virus 1", "assay": "Resistance factor, ratio of EC50 for HIV1 harboring reverse transcriptase F227L/V106A double mutant to EC50 for wild type HIV1", "assay_type": "functional", "in_short": "as §1"}, "[9]": {"target": "Human immunodeficiency virus type 1 reverse transcriptase (Human immunodeficiency virus 1, UniProt Q72547)", "assay": "Inhibition of recombinant HIV1 reverse transcriptase using (DIG)-dUTP and biotin-labeled dNTPs as substrate after 1 hr by ELISA"}, "[10]": {"assay": "Aqueous solubility of the compound at pH at 7 by HPLC analysis", "assay_type": "physicochemical", "settings": "buffer, pH 7", "in_short": "(§2)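 Aqueous solubility read by HPLC in buffer at pH 2.0, 7.0 or 7.4.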"}, "[11]": {"assay": "Aqueous solubility of the compound at pH at 2 by HPLC analysis", "assay_type": "physicochemical", "settings": "buffer, pH 2", "in_short": "as §2"}, "Cytochrome P450 1A2": {"target": "T1, Cytochrome P450 1A2 (Homo sapiens, UniProt P05177)", "T1 sequence (P05177 whole entry)": "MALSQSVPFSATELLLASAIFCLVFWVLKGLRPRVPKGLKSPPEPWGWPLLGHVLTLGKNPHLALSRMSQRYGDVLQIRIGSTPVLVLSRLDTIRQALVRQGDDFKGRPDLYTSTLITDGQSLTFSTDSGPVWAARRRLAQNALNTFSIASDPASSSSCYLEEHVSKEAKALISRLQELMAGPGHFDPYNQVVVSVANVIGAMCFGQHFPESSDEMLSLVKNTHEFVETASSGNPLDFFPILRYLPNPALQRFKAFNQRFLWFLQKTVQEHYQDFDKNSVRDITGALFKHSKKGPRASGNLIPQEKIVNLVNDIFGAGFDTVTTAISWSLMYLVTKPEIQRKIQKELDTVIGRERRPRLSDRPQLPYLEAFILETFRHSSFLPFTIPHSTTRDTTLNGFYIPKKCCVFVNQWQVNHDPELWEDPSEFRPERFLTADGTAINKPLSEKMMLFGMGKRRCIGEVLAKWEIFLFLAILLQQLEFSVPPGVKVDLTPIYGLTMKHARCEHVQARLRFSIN", "assay": "Inhibition of CYP1A2 in human liver microsomes using phenacetin as substrate after 10 mins in presence of NADPH", "assay_type": "ADME"}, "Cytochrome P450 2C19": {"target": "Cytochrome P450 2C19 (Homo sapiens, UniProt P33261)", "sequence (P33261 whole entry)": "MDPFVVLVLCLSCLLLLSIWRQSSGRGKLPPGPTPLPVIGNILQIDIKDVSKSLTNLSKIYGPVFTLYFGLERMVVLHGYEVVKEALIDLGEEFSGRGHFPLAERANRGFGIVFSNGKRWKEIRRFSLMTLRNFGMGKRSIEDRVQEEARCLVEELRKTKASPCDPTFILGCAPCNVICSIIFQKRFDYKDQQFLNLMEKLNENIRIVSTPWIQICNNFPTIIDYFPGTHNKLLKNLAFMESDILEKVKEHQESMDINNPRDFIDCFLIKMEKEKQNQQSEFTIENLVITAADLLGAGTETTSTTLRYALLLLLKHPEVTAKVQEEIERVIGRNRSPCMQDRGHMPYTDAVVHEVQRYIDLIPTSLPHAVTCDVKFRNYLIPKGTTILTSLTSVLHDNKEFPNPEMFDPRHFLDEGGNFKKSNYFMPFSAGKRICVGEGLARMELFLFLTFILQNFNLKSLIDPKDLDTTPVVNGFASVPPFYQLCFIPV", "assay": "Inhibition of CYP2C19 in human liver microsomes using S-mephenytoin as substrate after 10 mins in presence of NADPH", "assay_type": "ADME"}, "Cytochrome P450 3A4": {"target": "Cytochrome P450 3A4 (Homo sapiens, UniProt P08684)", "sequence (P08684 whole entry)": "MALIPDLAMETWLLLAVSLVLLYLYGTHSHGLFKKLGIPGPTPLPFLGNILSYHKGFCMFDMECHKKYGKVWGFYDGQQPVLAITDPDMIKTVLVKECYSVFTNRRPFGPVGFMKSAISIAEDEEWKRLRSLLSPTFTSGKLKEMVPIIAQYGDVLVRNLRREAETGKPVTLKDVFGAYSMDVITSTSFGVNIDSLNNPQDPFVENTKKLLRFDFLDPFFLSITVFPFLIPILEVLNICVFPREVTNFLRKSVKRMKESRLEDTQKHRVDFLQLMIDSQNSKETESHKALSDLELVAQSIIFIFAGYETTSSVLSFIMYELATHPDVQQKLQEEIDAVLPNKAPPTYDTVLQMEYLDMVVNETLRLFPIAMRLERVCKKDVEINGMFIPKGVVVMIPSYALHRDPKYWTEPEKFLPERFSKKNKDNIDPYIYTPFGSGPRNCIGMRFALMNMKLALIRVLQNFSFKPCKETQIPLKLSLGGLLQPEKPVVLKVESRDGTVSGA", "assay": "Inhibition of CYP3A4 in human liver microsomes using midazolam as substrate after 10 mins in presence of NADPH", "assay_type": "ADME"}, "[12]": {"assay": "Protein binding in rat plasma assessed as recovery rate at 2 uM after 5 hrs by LC/MS analysis", "assay_type": "ADME, cell-free"}, "[13]": {"assay": "Half life in Wistar rat at 2 mg/kg, iv by LC-MS/MS analysis", "assay_type": "ADME, organism-based", "settings": "in vivo", "in_short": "(§3)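 Male/unspecified Wistar rats given one dose, 2 mg/kg intravenously or 20 mg/kg orally; plasma concentration–time profiles followed; PK parameters reported as mean ± SD, n = 5.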"}, "[14]": {"assay": "Tmax in Wistar rat at 20 mg/kg, po by LC-MS/MS analysis", "assay_type": "ADME, organism-based", "settings": "in vivo", "in_short": "as §3"}, "[15]": {"assay": "Cmax in Wistar rat at 2 mg/kg, iv by LC-MS/MS analysis", "assay_type": "ADME, organism-based", "parameters": "dose 2 mg/kg, route intravenous", "settings": "in vivo", "in_short": "as §3"}, "[16]": {"assay": "Cmax in Wistar rat at 20 mg/kg, po by LC-MS/MS analysis", "assay_type": "ADME, organism-based", "parameters": "dose 20 mg/kg, route oral", "settings": "in vivo", "in_short": "as §3"}, "[17]": {"assay": "AUCt in Wistar rat at 20 mg/kg, po by LC-MS/MS analysis", "assay_type": "ADME, organism-based", "settings": "in vivo", "in_short": "as §3"}, "[18]": {"assay": "AUC (0 to infinity) in Wistar rat at 2 mg/kg, iv by LC-MS/MS analysis", "assay_type": "ADME, organism-based", "parameters": "dose 2 mg/kg, time infinity, route intravenous", "settings": "in vivo", "in_short": "as §3"}, "[19]": {"assay": "Oral bioavailability in Wistar rat at 20 mg/kg by LC-MS/MS analysis", "assay_type": "ADME, organism-based", "settings": "in vivo", "in_short": "as §3"}, "[20]": {"assay": "Acute toxicity in Kunming mouse assessed as mortality at 800 mg/kg, po measured after 2 weeks", "assay_type": "organism-based", "settings": "in vivo, 336 h", "in_short": "(§4)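 Kunming mice received a single intragastric dose of 800 mg/kg. Deaths and behaviour were observed over 2 weeks and compared with a control group.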"}, "[21]": {"assay": "Acute toxicity in Kunming mouse assessed as behavior abnormalities at 800 mg/kg, po measured after 2 weeks", "assay_type": "organism-based", "settings": "in vivo, 336 h", "in_short": "as §4"}, "[22]": {"assay": "Sub-acute toxicity in Kunming mouse assessed as behavior abnormalities at 50 mg/kg/day, po administered for 2 weeks by hematoxylin and eosin staining-based assay", "assay_type": "organism-based", "settings": "in vivo, 336 h", "in_short": "(§5)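 Mice were dosed orally at 50 mg/kg/day for 2 weeks and observed for behavioural abnormalities during treatment. Organs were then examined by hematoxylin–eosin staining.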"}, "[23]": {"assay": "Sub-acute toxicity in Kunming mouse assessed as effect on heart at 50 mg/kg/day, po administered for 2 weeks by hematoxylin and eosin staining-based assay", "assay_type": "organism-based", "settings": "in vivo, 336 h", "in_short": "as §5"}, "[24]": {"assay": "Sub-acute toxicity in Kunming mouse assessed as effect on liver at 50 mg/kg/day, po administered for 2 weeks by hematoxylin and eosin staining-based assay", "assay_type": "organism-based", "settings": "in vivo, 336 h", "in_short": "as §5"}, "[25]": {"assay": "Sub-acute toxicity in Kunming mouse assessed as effect on spleen at 50 mg/kg/day, po administered for 2 weeks by hematoxylin and eosin staining-based assay", "assay_type": "organism-based", "settings": "in vivo, 336 h", "in_short": "as §5"}, "[26]": {"assay": "Sub-acute toxicity in Kunming mouse assessed as effect on lungs at 50 mg/kg/day, po administered for 2 weeks by hematoxylin and eosin staining-based assay", "assay_type": "organism-based", "settings": "in vivo, 336 h", "in_short": "as §5"}, "[27]": {"assay": "Sub-acute toxicity in Kunming mouse assessed as effect on kidneys at 50 mg/kg/day, po administered for 2 weeks by hematoxylin and eosin staining-based assay", "assay_type": "organism-based", "settings": "in vivo, 336 h", "in_short": "as §5"}, "[28]": {"target": "Voltage-gated inwardly rectifying potassium channel KCNH2 (Homo sapiens, UniProt Q12809)", "sequence (Q12809 whole entry)": "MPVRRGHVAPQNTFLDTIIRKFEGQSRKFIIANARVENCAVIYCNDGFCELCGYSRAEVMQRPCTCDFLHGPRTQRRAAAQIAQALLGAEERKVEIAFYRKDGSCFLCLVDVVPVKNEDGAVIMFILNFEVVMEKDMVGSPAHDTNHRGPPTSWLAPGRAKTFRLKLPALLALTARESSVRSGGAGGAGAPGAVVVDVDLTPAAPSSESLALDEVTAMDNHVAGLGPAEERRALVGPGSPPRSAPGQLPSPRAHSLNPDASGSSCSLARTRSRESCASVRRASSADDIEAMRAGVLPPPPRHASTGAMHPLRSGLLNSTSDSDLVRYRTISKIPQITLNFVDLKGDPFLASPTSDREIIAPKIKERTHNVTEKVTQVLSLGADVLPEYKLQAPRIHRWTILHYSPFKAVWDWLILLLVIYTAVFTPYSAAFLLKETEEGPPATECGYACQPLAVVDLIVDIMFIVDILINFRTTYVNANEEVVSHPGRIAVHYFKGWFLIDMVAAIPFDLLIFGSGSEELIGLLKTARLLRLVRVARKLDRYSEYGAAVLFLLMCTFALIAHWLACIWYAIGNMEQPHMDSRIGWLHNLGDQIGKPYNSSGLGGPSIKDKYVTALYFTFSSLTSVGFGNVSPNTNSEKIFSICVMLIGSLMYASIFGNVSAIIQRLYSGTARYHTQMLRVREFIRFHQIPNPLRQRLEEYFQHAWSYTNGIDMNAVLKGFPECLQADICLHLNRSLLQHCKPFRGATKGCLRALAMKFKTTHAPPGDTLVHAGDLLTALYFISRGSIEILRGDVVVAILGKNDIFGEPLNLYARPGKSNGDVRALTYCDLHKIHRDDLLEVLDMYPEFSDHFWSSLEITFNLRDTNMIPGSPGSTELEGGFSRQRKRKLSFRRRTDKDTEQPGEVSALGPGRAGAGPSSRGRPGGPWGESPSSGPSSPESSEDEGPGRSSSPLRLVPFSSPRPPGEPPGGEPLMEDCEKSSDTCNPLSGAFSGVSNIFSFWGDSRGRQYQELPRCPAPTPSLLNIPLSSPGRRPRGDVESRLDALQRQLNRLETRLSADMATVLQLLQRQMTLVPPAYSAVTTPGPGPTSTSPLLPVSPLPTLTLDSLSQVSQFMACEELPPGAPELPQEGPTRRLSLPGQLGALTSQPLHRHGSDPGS", "assay": "Inhibition of human ERG expressed in HEK293 cells at -80 mV holding potential by manual patch clamp assay"}},
  "data": [
    {"smiles": "Cc1cc(C#N)cc(C)c1Oc1nc(NC2CCN(Cc3ccc(C(N)=O)cc3)CC2)nc2c1COC2", "values": [
      {"measurement": "EC50", "setting": "[1]", "value": 1.6, "unit": "nM"},
      {"measurement": "EC50", "setting": "[2]", "value": 41.5, "unit": "nM"},
      {"measurement": "CC50", "setting": "MT4", "value": "> 250000", "unit": "nM"},
      {"measurement": "EC50", "setting": "[3]", "value": 2.4, "unit": "nM"},
      {"measurement": "EC50", "setting": "[4]", "value": 7, "unit": "nM"},
      {"measurement": "EC50", "setting": "[5]", "value": 19, "unit": "nM"},
      {"measurement": "Ratio EC50", "setting": "[6]", "value": 5.3},
      {"measurement": "Ratio EC50", "setting": "[7]", "value": 4.4},
      {"measurement": "Ratio EC50", "setting": "[8]", "value": 11.9},
      {"measurement": "IC50", "setting": "[9]", "value": 51, "unit": "nM"},
      {"measurement": "solubility", "setting": "[10]", "value": 13.3, "unit": "µg/mL"},
      {"measurement": "solubility", "setting": "[11]", "value": 198, "unit": "µg/mL"},
      {"measurement": "IC50", "setting": "Cytochrome P450 1A2", "value": "> 50000", "unit": "nM"},
      {"measurement": "IC50", "setting": "Cytochrome P450 2C19", "value": "> 50000", "unit": "nM"},
      {"measurement": "IC50", "setting": "Cytochrome P450 3A4", "value": "> 50000", "unit": "nM"},
      {"measurement": "Drug recovery", "setting": "[12]", "value": 77.9, "unit": "%"},
      {"measurement": "half-life", "setting": "[13]", "value": 1.09, "unit": "h"},
      {"measurement": "Tmax", "setting": "[14]", "value": 1.33, "unit": "h"},
      {"measurement": "Cmax", "setting": "[15]", "value": 460, "unit": "ng/mL"},
      {"measurement": "Cmax", "setting": "[16]", "value": 400, "unit": "ng/mL"},
      {"measurement": "AUC(0-t)", "setting": "[17]", "value": 1550, "unit": "ng·h/mL"},
      {"measurement": "AUC(0-inf)", "setting": "[18]", "value": 543, "unit": "ng·h/mL"},
      {"measurement": "F", "setting": "[19]", "value": 30.96, "unit": "%"},
      {"measurement": "Activity", "setting": "[20]", "value": "Non-Toxic"},
      {"measurement": "Activity", "setting": "[21]", "value": "Non-Toxic"},
      {"measurement": "Activity", "setting": "[22]", "value": "Non-Toxic"},
      {"measurement": "Activity", "setting": "[23]", "value": "Non-Toxic"},
      {"measurement": "Activity", "setting": "[24]", "value": "Non-Toxic"},
      {"measurement": "Activity", "setting": "[25]", "value": "Non-Toxic"},
      {"measurement": "Activity", "setting": "[26]", "value": "Non-Toxic"},
      {"measurement": "Activity", "setting": "[27]", "value": "Non-Toxic"},
      {"measurement": "IC50", "setting": "[28]", "value": 830, "unit": "nM"}
    ]}
  ]
}
